This is an account of results in ChEMBL document CHEMBL1142586, “Bisnortriterpenes from Salacia madagascariensis” (J Nat Prod, 2005).

≈ marks a conversion by molar mass, not a printed value.

The subject of one series is Leishmania donovani. In words: Antileishmanial activity against Leishmania donovani promastigotes after 48 hrs by alamar blue assay. The format is functional, organism-based. In a few lines: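 IC50 (µg/mL) was determined in two separate tests against Leishmania donovani, and the mean of the tests was reported. IC90 was also determined.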
Background: The colour change of resazurin is a common sign of viable cells or microbes.

Series [1] concerns Staphylococcus aureus. In words: Antimicrobial activity against Staphylococcus aureus by NCCLS method. Type of series: functional, organism-based.
Series [2] deals with Staphylococcus aureus. The series is described as follows: Antimicrobial activity against methicillin-resistant Staphylococcus aureus by NCCLS method. The format is functional, organism-based.
In series [3] the test system is Mycobacterium intracellulare. In words: Antimicrobial activity against Mycobacterium intracellular by alamar blue test. Type of series: functional, organism-based.
Series [4] relates to Plasmodium falciparum. The series is described as follows: Antiplasmodial activity against Plasmodium falciparum D6. Type of series: functional, organism-based.
Series [5] is described as follows: Selectivity index, ratio of IC50 for african green monkey (Cercopithecus aethiops) Vero cells to IC50 for Plasmodium falciparum D6. Type of series: toxicity, cell-based. Particulars: read-out: Selectivity Index. In a few lines: (§1)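 The index was calculated as the VERO (monkey kidney cell line) IC50 divided by the IC50 against the respective P. falciparum clone.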

In series [6] the test system is Plasmodium falciparum. The series is described as follows: Antiplasmodial activity against Plasmodium falciparum W2. Type of series: functional, organism-based.
Series [7] can be described thus: Selectivity index, ratio of IC50 for african green monkey (Cercopithecus aethiops) Vero cells to IC50 for Plasmodium falciparum W2. The conditions noted are these: read-out: Selectivity Index. The format is toxicity, cell-based. An outline of the steps: as §1
The next series relates to Vero. The series is described as follows: Cytotoxicity against african green monkey Vero cells. Particulars: Chlorocebus sabaeus. The format is cell-based.
The nature of series [8]: Selectivity index, ratio of IC50 for african green monkey VERO cells to IC50 for Leishmania donovani. The conditions noted are these: read-out: Selectivity Index. The format is toxicity, cell-based. An outline of the steps: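 The index was calculated as the VERO cell IC50 divided by the mean IC50 against L. donovani from the two tests.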
The test system of the next series is Leishmania mexicana. The series is described as follows: Antileishmanial activity against Leishmania mexicana. Type of series: functional, organism-based.

In the case of `CC1=C(O)C(=O)C=C2C1=CC=C1[C@@]2(C)CC[C@@]2(C)[C@@H]3C[C@@H](CO)CC[C@]3(C)CC[C@]12C`, the half-inhibitory concentration (IC50) with Leishmania donovani is 0.027 µg/mL (≈ 0.0639 µM); in the series on Staphylococcus aureus [1], 0.65 µg/mL (≈ 1.54 µM); in the series with Staphylococcus aureus [2], 0.7 µg/mL (≈ 1.66 µM); in [3] it was 15 µg/mL (≈ 35.5 µM); in the series on Plasmodium falciparum [4], 0.068 µg/mL (≈ 0.161 µM); in the series with Plasmodium falciparum [6], 0.068 µg/mL (≈ 0.161 µM). Also, inhibition in the series with Vero was half-maximal at 2.1 µg/mL (≈ 4.97 µM) (IC50). In the series on Leishmania donovani, the IC90 worked out at 0.057 µg/mL (≈ 0.135 µM). For the same molecule, the selectivity ratio in [5], in series [7] and in [8] was 31 throughout.

Regarding `C[C@@H]1[C@H](O)[C@@H](C)/C=C/C=C/C=C/C=C/C=C/C=C/C=C/[C@H](O[C@@H]2O[C@H](C)[C@@H](O)[C@H](N)[C@@H]2O)C[C@@H]2O[C@](O)(C[C@@H](O)C[C@@H](O)[C@H](O)CC[C@@H](O)C[C@@H](O)CC(=O)O[C@H]1C)C[C@H](O)[C@H]2C(=O)O` [AMPHOTERICIN B], the half-maximal inhibitory concentration (IC50) in the series with Leishmania donovani is 0.11 µg/mL (≈ 0.119 µM); with Vero, 6.5 µg/mL (≈ 7.03 µM). Further, in the series on Leishmania donovani, the IC90 was 0.23 µg/mL (≈ 0.249 µM). Further, in series [8], the selectivity ratio was found to be 59.

In turn, `C[C@@H]1CC[C@H]2[C@@H](C)C(=O)O[C@@H]3O[C@@]4(C)CC[C@@H]1[C@]32OO4` [ARTEMISININ] came in with a concentration for half-maximal inhibition (IC50) in the series on Plasmodium falciparum [6] of 0.0018 µg/mL (≈ 0.00638 µM).

Regarding `C=C1CC[C@]2(C)CC[C@]3(C)C4=CC=C5C(=CC(=O)C(O)=C5C)[C@]4(C)CC[C@@]3(C)[C@@H]2C1` [ISOIGUESTERIN], the half-maximal inhibitory concentration (IC50) with Leishmania donovani came out at 0.032 µg/mL (≈ 0.0791 µM); with Leishmania mexicana it was 0.035 µg/mL (≈ 0.0865 µM); in the series on Staphylococcus aureus [1], 0.85 µg/mL (≈ 2.1 µM); in the series on Staphylococcus aureus [2] it was 0.85 µg/mL (≈ 2.1 µM); in series [3], 4.5 µg/mL (≈ 11.1 µM); with Plasmodium falciparum [4], 0.2 µg/mL (≈ 0.494 µM). Also, the 50% inhibitory concentration (IC50) in the series on Plasmodium falciparum [6] was determined as 0.17 µg/mL (≈ 0.42 µM); with Vero, 1.6 µg/mL (≈ 3.95 µM). In the series with Leishmania donovani, this molecule came in with an IC90 of 0.055 µg/mL (≈ 0.136 µM). For the same molecule, the selectivity ratio came to 3.4 in [5], 3.9 in series [7] and 50 in [8].

For orientation: IC50 means the midpoint of a concentration-inhibition curve. The IC90 is the point of the concentration-response curve where the effect stands at 90%.
